Measurements gathered from unrelated publications.
Compare with care: the assays were run in different laboratories. pIC50: −log10 of the molar value.
Target: Acetylcholinesterase (ACHE, Homo sapiens, UniProt P22303)
Effect on: enzyme activity
Mode: inhibitor

Cc1ccc(NC(=O)CSc2nnc(COc3ccc4ccccc4c3)n2-c2ccccc2)c(C)c1  pIC50 (Ellman): 6.16
O=c1cc(CSc2ccc(N=Cc3cccc(F)c3)cc2)occ1O  pIC50 (Ellman): 4.58
COc1cc(-c2nc3ccccc3s2)cc(NC(C)=O)c1OCC(=O)N[C@@H](C)C(=O)O  pIC50 (Ellman): < 3.54
O=c1cc(CSc2ccc(N=Cc3cccc(Cl)c3)cc2)occ1O  pIC50 (Ellman): 4.88
CCOc1cccc(NC(=O)CSc2nnc(COc3ccc4ccccc4c3)n2-c2ccccc2)c1  pIC50 (Ellman): 5.94
COc1cc(-c2nc3ccccc3s2)cc2c1OCC(=O)N2CC(=O)N[C@@H](CC(C)C)C(=O)O  pIC50 (Ellman): < 3.58
O=c1cc(CSc2ccc(N=Cc3ccc(O)cc3)cc2)occ1O  pIC50 (Ellman): 5.30
CCc1cccc(C)c1NC(=O)CSc1nnc(COc2ccc3ccccc3c2)n1-c1ccccc1  pIC50 (Ellman): 5.85
O=c1cc(CSc2ccc(N=Cc3ccccc3F)cc2)occ1O  pIC50 (Ellman): 5.39
COc1cc(-c2nc3ccccc3s2)cc(NC(C)=O)c1OCC(=O)N[C@H](C(=O)O)C(C)C  pIC50 (Ellman): < 3.57
CC(C)c1cc2c(c(O)c1O)[C@@]13CCCC(C)(C)[C@@H]1[C@H](OC3=O)[C@H]2O  pIC50: 9.13
COc1cc(-c2nc3ccccc3s2)cc2c1OCC(=O)N2CC(=O)NCC(=O)O  pIC50 (Ellman): < 3.52
CCOc1ccc(NC(=O)CSc2nnc(COc3ccc4ccccc4c3)n2-c2ccccc2)cc1  pIC50 (Ellman): 6.09
CC(C)c1cc2c(c(O)c1O)[C@@]13CCCC(C)(C)[C@@H]1[C@@H](O)[C@@H]2OC3=O  pIC50: 9.01
COc1cc(-c2nc3ccccc3s2)cc2c1OCC(=O)N2CC(=O)N[C@@H](Cc1ccccc1)C(=O)O  pIC50 (Ellman): < 3.61
